# Sampled rows, rich in hits. Any-hit rate of the full collection: about 3.3%.
# 5HT1E ag = 5-HT1E (human) receptor agonism. hit rate 0.69% among 65,000. CHO 5-HT1E Ga15 NFAT-bla reporter, FRET; 0% DMSO wells, 100% control agonist wells. P28566. AID 574. activation, % at 6 µM;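 active means activation above a set limit, the screen-wide mean activation plus 3 SD, cut at about 8.5% in these data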;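 further: 100% = positive control agonist at 1 µM giving full maximal response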
# Target sequence (P28566 whole entry, looked up): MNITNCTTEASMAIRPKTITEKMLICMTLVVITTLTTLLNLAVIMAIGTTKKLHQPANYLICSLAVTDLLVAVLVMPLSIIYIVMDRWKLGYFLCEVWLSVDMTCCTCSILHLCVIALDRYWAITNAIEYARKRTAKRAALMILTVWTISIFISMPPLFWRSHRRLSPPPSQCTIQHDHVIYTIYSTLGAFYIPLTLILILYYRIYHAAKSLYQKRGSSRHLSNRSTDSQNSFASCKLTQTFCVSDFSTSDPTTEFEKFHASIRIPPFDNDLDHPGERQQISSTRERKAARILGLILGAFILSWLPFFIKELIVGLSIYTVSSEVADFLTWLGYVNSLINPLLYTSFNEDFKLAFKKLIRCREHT
# Jurkat tox 60K = cytotoxicity toward Jurkat cells; AID 463; Jurkat E6.1 viability, ATP luminescence, 48 h; inhibition, % at 4 µM; hit rate 1.2% among 56,000;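 active means inhibition above the mean inhibition of all tested compounds plus 3 SD, cut at about 28% in these data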
# HTR1A agonist = agonists of human 5-HT1a serotonin receptor. activation, % at 10 µM. CHO 5-HT1a Ga15 NFAT-bla reporter, FRET ratio; 0% basal, 100% maximal reference agonist. hit rate 0.56% among 65,000. P08908;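 active means activation above the screen-wide mean activation plus 3 SD, cut at about 19% in these data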;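 further: 0% = DMSO wells and 100% = 5-CT at EC100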
# HEK293 NFkB inh = lowers PMA/ionomycin-induced NF-kB signal in HEK293 cells; inhibition, % at 3 µM; HEK-293 NF-kB luciferase reporter, luminescence; hit rate 0.21% among 62,000;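 active means inhibition above the mean of all tested compounds plus 3 SD, cut at about 40% in these data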;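 further: 0% = stimulated DMSO wells and 100% = 10 µM reference inhibitor 5653914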
#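 Timing: 1 h pretreatment, 16 h stimulation, 37 °C; system: HEK-293 cells with stable firefly luciferase reporter driven by four HIV NF-kB elements; doses: 3 µM once, 0.30% DMSO; measured by: luciferase luminescence; control set: DMSO and 10 µM reference inhibitor; repeats: single test; reagent: PMA plus ionomycin mix as NF-kB-activating stimulus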
# HTR1E antagonist = antagonists of human 5-HT1E serotonin receptor; P28566; CHO 5-HT1E Ga15 NFAT-bla reporter, FRET, antagonist; inhibition, % at 6 µM; hit rate 0.99% among 65,000; AID 571;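 active means inhibition above a set limit, the mean inhibition across every tested compound plus 3 SD, cut at about 29% in these data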;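 further: signal is the 460 over 535 nm emission ratio of beta-lactamase substrate; 0% = agonist plus DMSO wells and 100% = wells without agonist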
# 5-HT1A blocker = antagonists of human 5-HT1a serotonin receptor; hit rate 0.68% among 62,000; P08908; inhibition, % at 10 µM; AID 612; CHO 5-HT1a Ga15 NFAT-bla reporter, antagonist mode;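 active means inhibition above the mean of all tested compounds plus 3 SD, cut at about 43% in these data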;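 further: receptor stimulated by 5-CT agonist at 100 nM near EC80; beta-lactamase reporter measured by ratiometric fluorescence of a cleavable substrate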
# * hit, by the source's call; . = no result given.
SMILES,5HT1E ag,Jurkat tox 60K,HTR1A agonist,HEK293 NFkB inh,HTR1E antagonist,5-HT1A blocker
COc1ccc(N2CCN(C(c3ccccc3OC)c3nnnn3C3CCCC3)CC2)cc1 (centres undefined),0,-2,-5,22,-1,29
COc1ccc(N2CCN(C(=O)CSc3ncccc3-c3nc4ccccc4[nH]3)CC2)cc1,0,0,-2,10,-8,-10
Cc1cc(-n2c(=O)c(C#N)cc3c(=O)n4ccccc4nc32)no1,19*,0,72*,3,-39,-114
COc1ccccc1NC(=O)N1CCN(c2cccc(C(F)(F)F)c2)CC1,13*,-3,3,10,-4,-10
COc1ccc2[nH]c3c(N4CCN(Cc5ccc6c(c5)OCO6)CC4)ncnc3c2c1,-1,.,2,.,29*,.
O=C(Nc1nnc(-c2cccs2)o1)c1cccc(Oc2ccccc2)c1,1,10,-1,6,16,0
O=C(Nc1ccc2oc(-c3cccnc3)nc2c1)c1cccnc1,1,-4,-3,8,5,0
Clc1ccc(-c2nc(NCCN3CCOCC3)c3ccccc3n2)cc1,0,6,45*,17,3,-9
C=CCSc1nc2ccccc2n1Cc1nnc(-c2cccs2)o1,18*,-1,5,14,5,9
CCn1c2ccccc2c2nc3cc(OC)c(OC)cc3nc21,2,6,5,25,45*,7
Cc1ccc(-c2csc3ncnc(-n4nc(C)cc4N)c23)cc1,8.7*,4,-1,11,-8,-4
C=CCNC(=O)NS(=O)(=O)c1ccc(C)cc1,0,0,-1,3,-7,-4
N#CCCS(=O)(=O)c1nnnn1-c1ccccc1,-1,5,0,34,79*,87*
O=C(O)CCC(=O)N1CCN(c2cccc(Cl)c2)CC1,21*,2,0,-2,4,13
O=c1c2ccccc2nc(-c2ccco2)n1Cc1ccccc1,0,.,1,6,-2,3
Cc1ccc(C2=Nc3ccccc3NC(C)(c3ccc(C)o3)C2)o1 (centres undefined),17*,-5,-1,12,21,49*
Cc1cc(C)c(N2CCN(S(=O)(=O)N3CCCCCC3)CC2)c(C)c1,0,9,-1,18,11,11
COc1cc2c(cc1OC)C1=C(C#N)CCC(=O)N1CC2,0,-4,0,18,49*,8
COc1ccccc1NC(=O)CSc1nnnn1-c1ccc2c(c1)OCO2,-1,1,-3,4,-8,15
Cc1cc(N2CCN(C(c3ccccc3)c3ccccc3)CC2)n2ncnc2n1,1,-2,1,13,-4,-2
O=C1CC(c2cccnc2)c2cc3c(cc2N1)OCCO3 (centres undefined),-1,-5,-1,15,9,-2
COC(=O)c1ccc(C(=O)OC)c(NC(=O)c2oc(C)nc2C)c1,0,-6,-1,8,2,10
CCOC(=O)C1CCCN(CC(=O)NC2CC2)C1 (centres undefined),0,-5,22*,6,2,-1
CC(C)CCn1c(CN2CCN(C(=O)c3ccco3)CC2)nc2c1c(=O)n(C)c(=O)n2C,1,-1,57*,8,1,1
O=c1cc(-c2ccccc2)[nH]c2ccccc12,-1,93*,-1,30,53*,33
SMILES,5HT1E ag,Jurkat tox 60K,HTR1A agonist,HEK293 NFkB inh,HTR1E antagonist,5-HT1A blocker
CCCC(=O)N1CCN(c2ccc(NC(=O)c3cc4ccccc4o3)cc2Cl)CC1,2,19,-2,27,44*,17
CCOC(=O)C1CCN(C(c2cccnc2)c2c(NC(=O)c3ccco3)sc(C)c2C)CC1 (centres undefined),52*,34*,3,9,-3,18
Cc1ccc(C(=O)N2CCCC(c3nc4c(nnn4Cc4ccccc4)c(=O)[nH]3)C2)cc1 (centres undefined),0,0,21*,3,8,4
CCNc1nc(NC(C)(C)C)nc(N(C#N)CC)n1,0,6,2,6,29*,-7
COc1ccccc1C(=O)N1CCN(C(=O)c2ccncc2)CC1,-1,3,0,-7,-8,6
CC1=C/C(=C/N(C)c2ccccc2)C(=O)S1,-1,-5,-7,4,15,44*
COc1ccccc1N1CCN(C(=O)CSc2ncccc2-c2nc3ccccc3[nH]2)CC1,22*,.,5,31,-2,14
COc1cc2c(=O)n(-c3ccc(C)cc3)c(=O)n(CC(=O)c3ccc4c(c3)OCO4)c2cc1OC,1,-1,-1,-8,-3,-3
COc1cccc2sc(Nc3nnc(-c4cccs4)o3)nc12,0,47*,-8,-57,7,46*
CC(=O)c1sc(NC(=O)C=C(C)C)nc1C,0,-4,2,3,-9,-10
O=C(CCN1C(=O)COc2ccccc21)NCCN1CCN(c2cccc(Cl)c2)CC1,9.6*,5,3,4,7,33
CN1CCN(c2nc3nonc3nc2N2CCN(C)CC2)CC1,2,-4,-1,0,-5,-4
Cc1ccc(OCC(O)Cn2c(=N)n(CCN3CCCCC3)c3ccccc32)cc1 (centres undefined),-1,6,0,24,6,43*
Cc1cc2nnc(SCC(=O)NCc3ccco3)n2c2ccccc12,-1,84*,-1,28,8,-5
CCOC(=O)C1=C(C)N=C2SC(CC)C(=O)N2C1c1ccc(OC(C)=O)c(OCC)c1 (centres undefined),1,.,1,10,-5,-2
O=c1c2ccccc2nc2n1CCCCN2,-2,-4,2,0,0,12
COc1ccc(-c2cc(C(F)(F)F)nc(N3CCCCCC3)n2)cc1,1,.,3,8,-10,-7
Cc1ccc(OCC(O)Cn2c(=N)n(CCN3CCOCC3)c3ccccc32)cc1 (centres undefined),1,-4,-1,8,4,20
Cn1cc(/C(Cc2ccccc2)=N\O)c2ccccc21,57*,59*,-5,9,0,31
O=C(CCNC(=O)Cn1ccc2ccccc2c1=O)NCCN1CCc2ccccc2C1,1,-3,0,2,-5,2
COc1cc2c(cc1NC(=O)CSc1nnc(Cc3cccs3)n1C)oc1ccccc12,0,8,4,12,-3,4
COc1ccc2c(C)cc(=O)oc2c1C,-1,-6,-2,-11,-3,8

# Source: PubChem (The Scripps Research Institute Molecular Screening Center)
